Data from PubChem BioAssay.
Inconclusive results are not listed.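 The calls were made as follows, unless noted: active = RAM network inhibition above 8.4% in each of two replicates, 3 SD over the compound average; inconclusive = above 8.4% inhibition in only one replicate; inactive = 8.4% inhibition or less in each replicate.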

Columns and labels:
[1] = S. cerevisiae growth inhibition in permissive medium (OD615), pilot counter-assay for S. cerevisiae lifespan shortening project, permissive growth control (AID 705;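 active = growth inhibition above 25% in both replicates, a cutoff set 3 SD above the mean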); details: OD615, 24 h, at 10 µM, active compounds read high
Method in brief: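 Material: engineered DeaD yeast; Compound: one dose 10 µM, DMSO 0.25% final; Detection: absorbance (optical density) at 615 nm; Buffer or medium: permissive raffinose/galactose medium; Timing: 24 h exposure, 30 °C.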

[2] = S. cerevisiae growth inhibition in restrictive medium, OD615, pilot screen, restrictive growth control, yeast lifespan reduction project (AID 706;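 active = growth inhibition above a set limit, 3 SD over mean compound inhibition, in both replicates, cut at about 43% in these data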;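 also: modified DeaD lifespan yeast strain shifted to restrictive glucose medium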); details: OD615, 48 h, at 10 µM, active compounds read high
Method in brief: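 Buffer or medium: restrictive glucose medium (CSMM-D); test system: modified S. cerevisiae; doses: single dose of 10 µM compound final, 0.25% DMSO; schedule: 48 h compound exposure at 30 °C; detection: absorbance (optical density) measured at 615 nm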

[3] = doxorubicin toxicity protection in MRP-1 cells – H69AR cells, CellTiter-Glo, duplicate, MRP-1 activator project, pilot screen (AID 807;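 active = viability increase at or above a cutoff of the median across tested compounds plus 3 SD, cut at about 8.5% in these data, passing the limit was not always enough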;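 also: compound pretreatment 18-22 h then 72 h combined with doxorubicin; 0% = doxorubicin alone and 100% = vehicle without doxorubicin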); details: H69AR viability with doxorubicin, CellTiter-Glo luminescence; at 10 µM; active compounds read high
[4] = viability of HCT116 without oncogenic beta-catenin – human colon tumor cells, pilot screen (AID 823;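 active = cell viability at or below a set limit in both duplicate runs, the limit being the all-compound median minus 4 SD, cut at about 23% in these data, passing the limit was not always enough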;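 also: 0% = wells killed by 20 µM Hyamine and 100% = untreated DMSO cell wells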); details: HCT116 beta-catenin knockout viability, CellTiter-Glo, 60 h; at 10 µM; active compounds read low
[5] = viability of PTEN-null HCT116 cells – cell-based, HCT116 clonal line, CellTiter-Glo, pilot screen (AID 824;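 active = viability at or below 27.92% in each of two runs, the all-compound median minus 4 SD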;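 also: 0% = 20 µM Hyamine control and 100% = vehicle cell control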); details: HCT116 PTEN-deleted viability, 60 h, at 10 µM, active compounds read low
[6] = RAM pathway blockade in budding yeast – dse1pr::URA3 reporter, 5-FOA selection, pilot screen (AID 869;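 active = inhibition over a set limit, the all-compound mean plus 3 SD, in both replicate runs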;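 also: 0% = DMSO wells with no growth and 100% = 10 µM 1-NA-PP1 with full growth; RAM network block rescues cells from 5-FOA so hits raise OD615 growth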); details: S. cerevisiae dse1pr::URA3 5-FOA growth, OD615, 2 d; at 10 µM; active compounds read high; strain carries analog-sensitive mutant Cbk1 kinase
[7] = RAM signaling pathway blockade in yeast – S. cerevisiae, Pdr1DBD-CYC8 efflux-inhibited sensitized strain, primary screen (AID 1298);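 also: 0% = DMSO untreated cells without growth and 100% = 10 µM 1-NA-PP1 full growth; higher means more yeast growth rescued from 5-FOA killing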; details: S. cerevisiae cbk1-as DSE1-URA3 strain, 5-FOA growth OD615, 2 d; at 50 µM; active compounds read high

C=CCn1c(C(C)NC(=O)C(C)(C)C)nc2ccccc21 (stereo not drawn)
inactive: growth inhibition [1] -9.47% | growth inhibition [2] -11.3% | viability increase [3] 1.33% | viability [4] 94.8% | viability [5] 95.5% | inhibition [6] 1.41% | RAM network inhibition [7] 0.71%

CCn1c(SCC(=O)N2CCCC2)nc2c(c1=O)SC(C)C2 (stereo not drawn)
inactive: growth inhibition [1] -17.4% | growth inhibition [2] -27.5% | viability increase [3] -4.48% | viability [4] 101% | viability [5] 95.6% | inhibition [6] 1.73% | RAM network inhibition [7] 3.14%

CC(NC(=O)Cn1cc2c(n1)CCCCC2)c1ccccc1 (stereo not drawn)
inactive: growth inhibition [1] -0.875% | growth inhibition [2] 2.88% | viability increase [3] 3.53% | viability [4] 101% | viability [5] 100% | inhibition [6] -0.32% | RAM network inhibition [7] 0.87%

Cc1ccccc1-n1c(=O)cc(N2CCCCCC2)[nH]c1=O
inactive: growth inhibition [1] -4.08% | growth inhibition [2] -0.93% | viability increase [3] -2.23% | viability [4] 99.9% | viability [5] 98.1% | inhibition [6] 2.07% | RAM network inhibition [7] 6.58%

Cn1c(=O)c2c(nc(NCCc3ccccc3)n2Cc2ccc(F)cc2)n(C)c1=O
inactive: growth inhibition [1] -4.81% | growth inhibition [2] -8.86% | viability increase [3] 1.3% | viability [4] 69.8% | viability [5] 55.3% | inhibition [6] 1.03% | RAM network inhibition [7] 5.94%

CCc1ccc(NC(=O)CSc2nc3c(c(=O)n(C)c(=O)n3C)n2C)cc1
inactive: growth inhibition [1] 3.77% | growth inhibition [2] -8% | viability increase [3] -1.41% | viability [4] 91.8% | viability [5] 94.6% | inhibition [6] 1.03% | RAM network inhibition [7] 0.68%

Cc1c(C(=O)NCC(C)C)sc2nc(-c3ccc(F)cc3)cn12
inactive: growth inhibition [1] -13.9% | growth inhibition [2] -12% | viability increase [3] 1.99% | viability [4] 111% | viability [5] 103% | inhibition [6] 2.99% | RAM network inhibition [7] 10.7%

CC1(C)CC(=O)c2cc(C(=O)N3CCN(CCO)CC3)c(=O)n(-c3ccc(Cl)cc3)c2C1
inactive: growth inhibition [1] -6.56% | growth inhibition [2] -25.4% | viability increase [3] -0.93% | viability [4] 103% | viability [5] 100% | inhibition [6] 1.81% | RAM network inhibition [7] 3.06%

O=C(Nc1cccc2c1CCCC2)c1ccc(Br)o1
inactive: growth inhibition [1] -11.8% | growth inhibition [2] 6.87% | viability increase [3] -1.15% | viability [4] 79.6% | viability [5] 68% | inhibition [6] 2.19% | RAM network inhibition [7] 9.1%

COc1ccc(CCNc2oc(-c3ccc(C)cc3)nc2C#N)cc1OC
inactive: growth inhibition [1] -10.8% | growth inhibition [2] -13.3% | viability increase [3] -0.33% | viability [4] 95.8% | viability [5] 104% | inhibition [6] 0.67% | RAM network inhibition [7] -0.47%

Cc1nc2sc(C(c3ccco3)N3CCN(C(c4ccccc4)c4ccccc4)CC3)c(O)n2n1 (stereo not drawn)
inactive: growth inhibition [1] -4.01% | growth inhibition [2] 2.75% | viability increase [3] -4.32% | viability [4] 75.6% | viability [5] 62.6% | inhibition [6] 1.81% | RAM network inhibition [7] 10.8%

Brc1[nH]nc2ccccc12
inactive: growth inhibition [1] -1.23% | growth inhibition [2] 5.22% | viability increase [3] -3.24% | viability [4] 96.7% | viability [5] 94.9% | inhibition [6] 0.28% | RAM network inhibition [7] 0.05%

Cc1ccc2oc(=O)c3cnn(CC(=O)NCCCOC(C)C)c3c2c1
inactive: growth inhibition [1] -9.03% | growth inhibition [2] -7.34% | viability increase [3] -2.72% | viability [4] 106% | viability [5] 94.2% | inhibition [6] 1.87% | RAM network inhibition [7] 8.19%

CCC(C)(C(=O)NC1CCCCC1)N(C(=O)C1CCC(=O)N1)c1ccc(C)cc1 (stereo not drawn)
inactive: growth inhibition [1] 2.44% | growth inhibition [2] -4.21% | viability increase [3] -1.97% | viability [4] 98.7% | viability [5] 92.1% | inhibition [6] 1.71% | RAM network inhibition [7] 1.9%

O=S(=O)(Nc1cccc(-c2nc3cccnc3s2)c1)c1ccc2c(c1)OCCO2
inactive: growth inhibition [1] -0.93% | growth inhibition [2] 13.3% | viability increase [3] 0.73% | viability [4] 97.7% | viability [5] 85.3% | inhibition [6] 3.69% | RAM network inhibition [7] 5.51%

O=C(OCCOCCN=C1NS(=O)(=O)c2ccccc21)C1CC(=O)N(c2ccccc2)C1 (stereo not drawn)
inactive: growth inhibition [1] 4.05% | growth inhibition [2] 5.13% | viability increase [3] -1.16% | viability [4] 100% | viability [5] 87.3% | inhibition [6] 2.11% | RAM network inhibition [7] 1.23%

CCOc1ccc(C2CC(c3ccccc3C)n3ncnc3N2)cc1 (stereo not drawn)
inactive: growth inhibition [1] -6.31% | growth inhibition [2] 13.4% | viability increase [3] -1.48% | viability [4] 87.3% | viability [5] 77.4% | inhibition [6] 1.83% | RAM network inhibition [7] -1.78%

CC1CC(C)CN(CCCNC(=O)Cn2ncc3c(=O)oc4ccccc4c32)C1 (stereo not drawn)
inactive: growth inhibition [1] -0.3% | growth inhibition [2] 0.08% | viability increase [3] -1.86% | viability [4] 99% | viability [5] 101% | inhibition [6] 3.87% | RAM network inhibition [7] 5%

Cn1c(CSc2nc3ccc(Br)cc3[nH]2)nc2ccccc21
inactive: growth inhibition [1] -3.63% | growth inhibition [2] 12.1% | viability increase [3] 1.66% | viability [4] 90.8% | viability [5] 85.2% | inhibition [6] 1.4% | RAM network inhibition [7] 9.55%

CP(=O)(COC(=O)c1ccccc1)COC(=O)c1ccccc1
inactive: growth inhibition [1] -20.8% | growth inhibition [2] -19% | viability increase [3] -0.63% | viability [4] 100% | viability [5] 96.5% | inhibition [6] 3.13% | RAM network inhibition [7] 1.26%

ON1C(c2ccc(Cl)cc2Cl)N(O)[C@H]2CCCC[C@H]21 (stereo partly drawn)
inactive: growth inhibition [1] -6.31% | growth inhibition [2] -5.43% | viability increase [3] -1.27% | viability [4] 101% | viability [5] 100% | inhibition [6] 1.35% | RAM network inhibition [7] 4.97%

COc1ccccc1N1C(=O)N(C(C)=O)C2C1Nc1ccccc1N2C (stereo not drawn)
inactive: growth inhibition [1] -2.22% | growth inhibition [2] -10% | viability increase [3] -5.51% | viability [4] 78.2% | viability [5] 86.5% | inhibition [6] 1.71% | RAM network inhibition [7] 4.65%

c1cnn(-c2nc(N3CCOCC3)nc(N3CCOCC3)n2)c1
inactive: growth inhibition [1] 0.06% | growth inhibition [2] 7.23% | viability increase [3] -5.18% | viability [4] 67.1% | viability [5] 72.9% | inhibition [6] 1.96% | RAM network inhibition [7] -2.04%

O=C(NCCc1cn2ccsc2n1)c1cccs1
inactive: growth inhibition [1] -14.1% | growth inhibition [2] -12.4% | viability increase [3] -1.75% | viability [4] 105% | viability [5] 102% | inhibition [6] 1.29% | RAM network inhibition [7] 3.51%
